# Most compounds without a hit are left out; they make up all but 3% or so of the library.
# KLK7 zymogen act – activators of human kallikrein-7 zymogen; AID 652039; purified proKLK7, EDANS-DABCYL substrate fluorescence; 100% is mature enzyme control, 0% vehicle; 370,000 compounds, 0.9% hits; P49862; activation, % at 7 µM;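 active = activation above the mean of all tested compounds plus 3 SD, computed per campaign excluding outliers beyond control limits, cut at about 13% in these data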
# PLCg1 inh – PLC-gamma1 (human) inhibition, primary screen | P19174 | purified PLC-gamma1, fluorogenic substrate, fluorescence | inhibition, % at 12.2 µM | 370,000 compounds, 0.84% hits; in the data active = inhibition above about 9.5%
# Tn7 DDE FP – DD(E)-Tn7 binding inhibition, primary FP screen. FP displacement of FITC-Tn7 peptide from fibrin DD(E); 0% = median of compound wells per plate. AID 720508. 370,000 compounds, 0.13% hits. inhibition, % at 8.3 µM;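 active = inhibition above the mean of compounds falling within the control limits plus 3 SD of them, cut at about 14% in these data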
#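 Assay system: human fibrin DD(E). Input: DD(E) 2 µM final. Medium: Tris buffer with calcium and detergent, pH 7.8. Compound dosing: single point at 8.3 µM. Timing: 10 min plus 3 h, room temperature. Technique: fluorescence polarization of the labelled Tn7 tracer. Read-out: percent inhibition. Replicates: singlicate testing.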
# CendR NRP1 mod – alters CendR peptide binding to human NRP-1 | FAM-RPARPAR peptide binding to NRP-1, fluorescence polarization | inhibition, % at 25 µM | 360,000 compounds, 0.85% hits;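 active = inhibition or corrected inhibition above about 18%, plus a signal ratio from 0.5 to 1.5, limit read from the data, passing the limit was not always enough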
# Tn6 DDE FP – inhibitors of Tn6 peptide binding to human fibrin DD(E); P02675; Fibrin DD(E) TRITC-Tn6 fluorescence polarization displacement; inhibition, % at 8.3 µM; 370,000 compounds, 0.21% hits;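 active = inhibition above a per-campaign cutoff: mean of compounds within control limits plus 3 SD, cut at about 15% in these data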
# PLCb3 inh – inhibitors of human phospholipase C beta3. Purified PLC-beta3, fluorogenic substrate, fluorescence. Q01970. 370,000 compounds, 0.18% hits. inhibition, % at 12.2 µM; in the data active = inhibition above about 11%
# KLK7 act conf – proKLK7 activation, confirmation. 3,200 compounds, 68% hits. activation, % at 7 µM. purified proKLK7, EDANS-DABCYL substrate fluorescence; scaled: vehicle 0, mature enzyme 100. shares compounds with KLK7 zymogen act;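 active = activation, as change over the incubation, above the mean of all tested compounds plus 3 SD, cut at about 13% in these data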
# EDANS interfere – fluorescence interference counter-screen for KLK7 activators | shares compounds with KLK7 zymogen act | EDANS-DABCYL substrate fluorescence interference, no enzyme, 4 h; solvent 0%, active enzyme control 100% | activation, % at 7 µM | 3,200 compounds, 80% hits;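 active = activation above the all-compound mean plus 3 SD, ignoring values outside control-based bounds, cut at about 4.8% in these data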;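 also: value is the 4 h activation minus the activation read at time zero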
# EDANS interf – optically interferes with EDANS-DABCYL fluorescence, kallikrein-7 activator counter-screen; shares compounds with KLK7 zymogen act; EDANS-DABCYL peptide fluorescence interference, no enzyme; EC50, µM; 250 compounds, 20% hits;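 active = compounds that raise the fluorescence signal in this interference counterscreen, with EC50 at or below 10 µM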;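 also: intact quenched peptide substrate alone read at 355 nm excitation and 520 nm emission; signal is fluorescence gain from T0 to T4 after four hours at room temperature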
# Numbers stand for hits; 0 = inactive; - = no result given.
SMILES,KLK7 zymogen act,PLCg1 inh,Tn7 DDE FP,CendR NRP1 mod,Tn6 DDE FP,PLCb3 inh,KLK7 act conf,EDANS interfere,others
CCCCN(CC)CCNC(=O)CCC(=O)Nc1ccc2nc(N3CCN(C)CC3)cc(C)c2c1,78,0,0,0,0,0,106,115,
Cc1ccc(NC(=O)C2CCCN2S(=O)(=O)c2cccnc2)cc1C (stereo unspecified),0,0,0,-,0,0,-,-,
O=C(N/N=C\c1cc(Br)c(Br)o1)c1cncc(Br)c1,0,0,0,0,0,0,-,-,
C=CCNC(=O)c1cc(Cl)ccc1Cl,0,0,0,0,0,0,-,-,
COC(=O)[C@H](CC(C)C)N1Cc2nnn(CC3CCCCC3)c2-c2cc(F)ccc2S1(=O)=O,0,0,0,-,0,0,-,-,
CC(=O)N1CCC(C(=O)N2c3ccccc3N=C(c3ccc(C(F)(F)F)cc3)C2C(=O)NC(C)(C)C)CC1 (stereo unspecified),32,0,0,0,0,0,0,0,
Cc1ccc(S(=O)(=O)c2c(N)n(NC(=O)C3CC3)c3nc4ccccc4nc23)cc1,37,0,0,0,0,0,0,4.1,
COc1ccc(OC)c(/C=C/C(=O)Oc2ccc(C(C)=O)cc2)c1,15,0,0,0,0,0,25,32,
O=C(OCC(=O)N1CCCC1=O)c1cc(Cl)ccc1O,32,0,0,0,0,0,32,32,
O=C(N/N=C/c1c[nH]c2ccccc12)c1[nH]c2ccc(Br)cc2c1-c1ccccc1,84,0,0,0,0,0,0,0,
CCCCOCCCNC(=O)C[C@H]1C(=O)N(CCCOC)C2=CCCCC[C@]21C(=O)OC,0,0,0,-,0,0,-,-,
Oc1ccc(C=Nc2ccccc2-c2nc3ccccc3[nH]2)cc1,81,0,0,0,0,0,30,29,
CC(C)C[C@@H]1COc2cc(F)ccc2S(=O)(=O)N1C,0,0,0,-,0,0,-,-,
Cc1ccc(S(=O)(=O)NC(CC(C)C)C(=O)Oc2ccc3c4c(c(=O)oc3c2)CCC4)cc1 (stereo unspecified),49,0,0,0,0,0,90,77,
CCOC(=O)c1ccccc1NC1CC(=O)N(c2ccccc2C)C1=O (stereo unspecified),193,0,0,0,0,0,169,161,
CCOC(=O)C1CCN(CC(O)COc2ccc(C(C)(C)C)cc2)CC1 (stereo unspecified),0,0,0,0,0,0,-,-,
COC(=O)[C@]12C[C@H](CC(=O)NCc3cccc(C(F)(F)F)c3)C(=O)N(Cc3ccc(Cl)cc3Cl)C1=C[C@H](COCc1ccccc1)O[C@@H]2C,0,0,0,-,0,0,-,-,
C=CCN(C(=O)[C@@H](C)[C@@H](O)c1ccc2ccccc2c1)c1ccccc1,0,0,0,-,0,0,-,-,
CN(C)CCCNC(=O)C[C@H]1C[C@H](C(=O)N2CCCCC2)[C@@]2(CCc3ccccc3)c3[nH]c4cc(-c5ccco5)ccc4c3CCN2C1=O,46,0,0,0,0,0,41,52,
Cc1ccccc1N(CC(=O)NC1CCCC1)C(=O)C1(C)CC(=O)N=C2C=CC(Cl)=CN21 (stereo unspecified),16,0,0,0,0,0,33,39,
CCOc1cc(C2C3=C(CC(C)(C)CC3=O)OC3=C2C(=O)CC(C)(C)C3)cc([N+](=O)[O-])c1O,0,0,0,0,0,0,-,-,
Cc1ccc(S(=O)(=O)c2c(N)n(CCCN(C)C)c3nc4ccccc4nc23)cc1,36,0,0,0,0,0,0,0,
Cc1ccc(-n2c(SCC(=O)Nc3ccccc3-c3ccccc3)nnc2-c2ccccn2)cc1,0,0,0,-,0,0,-,-,
Nc1[nH]c(C(=O)c2ccccc2)c(-c2cccc3ccccc23)c1C(=O)c1c(-c2ccccc2)[nH]c2ccccc12,-,0,0,-,0,0,-,-,
